Calls of active or inactive are those of the source. The calls are words filed in the database; no cut-off is given here.
Key:
[1] = target: T1, Histidine-rich protein PFHRP-II (Plasmodium falciparum) (UniProt P05227); experiment: Inhibition of beta-hematin formation as ratio to heme molar equivalent in Plasmodium falciparum; assay type: functional
T1 sequence (whole entry): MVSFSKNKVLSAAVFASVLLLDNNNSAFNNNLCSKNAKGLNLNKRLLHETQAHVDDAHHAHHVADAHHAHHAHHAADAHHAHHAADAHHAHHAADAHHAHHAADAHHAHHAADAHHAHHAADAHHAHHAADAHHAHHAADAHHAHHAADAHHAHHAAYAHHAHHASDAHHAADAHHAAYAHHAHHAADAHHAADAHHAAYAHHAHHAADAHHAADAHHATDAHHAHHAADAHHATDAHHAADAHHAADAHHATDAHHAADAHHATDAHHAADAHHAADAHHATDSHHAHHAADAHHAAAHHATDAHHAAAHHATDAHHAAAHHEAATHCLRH

[2] = Cytotoxicity against mouse WEHI clone 13 cells by MTT assay; assay type: cell-based
[3] = Cytotoxicity against human HMEC1 cells by MTT assay; assay type: cell-based; conditions: HMEC-1
K562 = experiment: Cytotoxicity against human K562 cells by MTT assay; assay type: cell-based
Plasmodium berghei [4] = experiment: Antimalarial activity as reduced parasitaemia against Plasmodium berghei ANKA infected NMRI mice (Mus musculus) at 100 mg/kg peroral dose after 3 days; assay type: functional; set-up: scale not given: the % may be the effect or the level left; conditions: route oral
Summary of the method: (§1)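 GFP-transfected P. berghei ANKA-infected NMRI mice, in groups of three, got a single dose 1 day post-infection. Compounds were in 70/30 Tween 80/ethanol, diluted 10× with water. Read-outs were % parasitemia reduction on day 3 post-infection and survival time versus untreated controls (n = 5).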

Plasmodium berghei [5] = experiment: Antimalarial activity as survival time in Plasmodium berghei ANKA infected NMRI mice (Mus musculus) at 100 mg/kg peroral dose after 3 days; assay type: functional; conditions: route oral; summary of the method: as §1
Plasmodium berghei [6] = experiment: Antimalarial activity as reduced parasitaemia against Plasmodium berghei ANKA infected NMRI mice (Mus musculus) at 30 mg/kg subcutaneous dose after 3 days; assay type: functional; set-up: scale not given: the % may be the effect or the level left; summary of the method: as §1
Plasmodium berghei [7] = experiment: Antimalarial activity as survival time in Plasmodium berghei ANKA infected NMRI mice (Mus musculus) at 30 mg/kg subcutaneous dose after 3 days; assay type: functional; summary of the method: as §1
Plasmodium berghei [8] = experiment: Antimalarial activity as reduced parasitaemia against Plasmodium berghei ANKA infected NMRI mice (Mus musculus) at 30 mg/kg/day peroral dose over 4 days; assay type: functional; set-up: scale not given: the % may be the effect or the level left; conditions: route oral
Summary of the method: (§2)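 NMRI mice, in groups of three, were infected with GFP-transfected P. berghei ANKA. Treatment started 1 day post-infection, once daily for 4 consecutive days. Compounds were formulated in 70/30 Tween 80/ethanol and diluted 10× with water. Read-outs were % parasitemia reduction on day 4 post-infection and survival versus untreated controls (n = 5). Cure meant no parasites by microscopy at day 30.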

Plasmodium berghei [9] = experiment: Antimalarial activity a survival time in Plasmodium berghei ANKA infected NMRI mice (Mus musculus) at 30 mg/kg/day peroral dose over 4 days; assay type: functional; conditions: route oral; summary of the method: as §2
Plasmodium berghei [10] = experiment: Antimalarial curative activity at day 30 against Plasmodium berghei ANKA infected NMRI mice (Mus musculus) at 30 mg/kg/day peroral dose over 4 days; assay type: functional, organism-based; summary of the method: as §2
Plasmodium berghei [11] = experiment: Antimalarial activity as reduced parasitaemia against Plasmodium berghei ANKA infected NMRI mice (Mus musculus) at 10 mg/kg/day peroral dose over 4 days; assay type: functional; set-up: scale not given: the % may be the effect or the level left; conditions: route oral; summary of the method: as §2
Plasmodium berghei [12] = experiment: Antimalarial activity as survival time against Plasmodium berghei ANKA infected NMRI mice (Mus musculus) at 10 mg/kg/day peroral dose over 4 days; assay type: functional; conditions: route oral; summary of the method: as §2
Plasmodium berghei [13] = experiment: Antimalarial activity as reduced parasitaemia against Plasmodium berghei ANKA infected NMRI mice (Mus musculus) at 10 mg/kg/day subcutaneous dose over 4 days; assay type: functional; set-up: scale not given: the % may be the effect or the level left; summary of the method: as §2
Plasmodium berghei [14] = experiment: Antimalarial activity as survival time against Plasmodium berghei ANKA infected NMRI mice (Mus musculus) at 10 mg/kg/day subcutaneous dose over 4 days; assay type: functional; summary of the method: as §2
Plasmodium berghei [15] = experiment: Antimalarial activity as reduced parasitaemia against Plasmodium berghei ANKA infected NMRI mice (Mus musculus) at 3 mg/kg/day subcutaneous dose over 4 days; assay type: functional; set-up: scale not given: the % may be the effect or the level left; summary of the method: as §2
Plasmodium berghei [16] = experiment: Antimalarial activity as survival time against Plasmodium berghei ANKA infected NMRI mice (Mus musculus) at 3 mg/kg/day subcutaneous dose over 4 days; assay type: functional; summary of the method: as §2
Liver microsomes = experiment: Metabolic stability in human liver microsomes assessed as clearance; assay type: ADME, Microsome
Summary of the method: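 Human liver microsomes were used at a final 0.5 mg/ml in potassium phosphate buffer pH 7.4, with compound in DMSO, pre-incubated 10 min at 37 °C. The reaction was started with NADP, G6P, G6P-DH, MgCl2 3 mM and UDPGA 1 mM. Samples were taken at 0 and 30 min, quenched in acetonitrile and analysed by LC–MS/MS. A no-cofactor control and a 7-ethoxycoumarin standard were included.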

Plasmodium falciparum [17] = experiment: Antimalarial activity against chloroquine-sensitive Plasmodium falciparum D10 by LDH assay; assay type: functional, organism-based
Summary of the method: (§3)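 Parasite growth inhibition in P. falciparum culture was read as parasite lactate dehydrogenase production. IC50 is the mean of 3–4 experiments, each run in triplicate.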

Plasmodium falciparum [18] = experiment: Antimalarial activity against chloroquine-resistant Plasmodium falciparum W2 by LDH assay; assay type: functional, organism-based; summary of the method: as §3
Plasmodium falciparum [19] = experiment: Antimalarial activity against chloroquine-sensitive Plasmodium falciparum NF54 by [3H]hypoxanthine uptake; assay type: functional, organism-based
Summary of the method: (§4)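 Growth inhibition of P. falciparum was measured by [3H]-hypoxanthine incorporation. IC50 is the mean of two experiments.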

Plasmodium falciparum [20] = experiment: Antimalarial activity against chloroquine-resistant Plasmodium falciparum K1 by [3H]hypoxanthine uptake; assay type: functional, organism-based; summary of the method: as §4
Mus musculus [21] = experiment: Toxicity in CD1 mouse assessed as body weight variation at 50 mg/kg, ip after 13 days; assay type: organism-based; set-up: dose 50 mg/kg, route intraperitoneal; conditions: in vivo, 312 h
Summary of the method: (§5)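 Intraperitoneal dosing was given to groups of 4 mice alongside an untreated control group. Surviving mice were counted and signs noted. Mean body weight was recorded initially and after 5 and 13 days, expressed as % variation.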

Mus musculus [22] = experiment: Toxicity in CD1 mouse assessed as survival at 100 mg/kg, ip; assay type: organism-based; set-up: dose 100 mg/kg, route intraperitoneal; conditions: in vivo; summary of the method: as §5
Mus musculus [23] = experiment: Toxicity in CD1 mouse assessed as survival at 50 mg/kg, ip; assay type: organism-based; set-up: dose 50 mg/kg, route intraperitoneal; conditions: in vivo; summary of the method: as §5
Mus musculus [24] = experiment: Toxicity in CD1 mouse assessed as body weight variation at 150 mg/kg, ip after 5 days; assay type: organism-based; set-up: dose 150 mg/kg, route intraperitoneal; conditions: in vivo, 120 h; summary of the method: as §5
Mus musculus [25] = experiment: Toxicity in CD1 mouse assessed as body weight variation at 100 mg/kg, ip after 5 days; assay type: organism-based; set-up: dose 100 mg/kg, route intraperitoneal; conditions: in vivo, 120 h; summary of the method: as §5
Mus musculus [26] = experiment: Toxicity in CD1 mouse assessed as body weight variation at 50 mg/kg, ip after 5 days; assay type: organism-based; set-up: dose 50 mg/kg, route intraperitoneal; conditions: in vivo, 120 h; summary of the method: as §5
Mus musculus [27] = experiment: Toxicity in CD1 mouse assessed as body weight variation at 150 mg/kg, ip after 13 days; assay type: organism-based; set-up: dose 150 mg/kg, route intraperitoneal; conditions: in vivo, 312 h; summary of the method: as §5
Mus musculus [28] = experiment: Toxicity in CD1 mouse assessed as body weight variation at 100 mg/kg, ip after 13 days; assay type: organism-based; set-up: dose 100 mg/kg, route intraperitoneal; conditions: in vivo, 312 h; summary of the method: as §5

| SMILES | Activity [1] | IC50 [2] [nM] | IC50 [3] [nM] | IC50 (K562) [nM] | Activity (Plasmodium berghei [4]) [%] | Activity (Plasmodium berghei [5]) [days] | Activity (Plasmodium berghei [6]) [%] | Activity (Plasmodium berghei [7]) [days] | Activity (Plasmodium berghei [8]) [%] | Activity (Plasmodium berghei [9]) [days] | Activity (Plasmodium berghei [10]) | Activity (Plasmodium berghei [11]) [%] | Activity (Plasmodium berghei [12]) [days] | Activity (Plasmodium berghei [13]) [%] | Activity (Plasmodium berghei [14]) [days] | Activity (Plasmodium berghei [15]) [%] | Activity (Plasmodium berghei [16]) [days] | CL (Liver microsomes) [mL/min/g] | IC50 (Plasmodium falciparum [17]) [nM] | IC50 (Plasmodium falciparum [18]) [nM] | also measured |
| --- | --- | --- | --- | --- | --- | --- | --- | --- | --- | --- | --- | --- | --- | --- | --- | --- | --- | --- | --- | --- | --- |
| CCN(CC)CCCC(C)Nc1ccnc2cc(Cl)ccc12.O=P(O)(O)O.O=P(O)(O)O (stereo not drawn) [CHLOROQUINE PHOSPHATE] | 1.69 | > 40000 | > 40000 | 31800 | 99.2 | 14.7 | 99.2 | 9.7 | >99.9 | 30 | Active | 99.9 | 22.3 | >99.9 | 15.7 | 99.8 | 9.3 | – | – | – | – |
| CCOc1ccc2ccc(=O)oc2c1 [ETHOXYCOUMARIN] | – | – | – | – | – | – | – | – | – | – | – | – | – | – | – | – | – | 7 | – | – | – |
| Clc1ccc2c(NCCC34CCCN3CCC4)ccnc2c1 | 1.66 | 61400 | > 60000 | 17600 | 98 | 12.3 | 99.1 | 8.7 | >99.9 | 30 | Active | >99.9 | 14.7 | >99.9 | 15.3 | 94 | 9.3 | – | 5.5 | 54.7 | IC50 (Plasmodium falciparum [19]): 6.33 nM; IC50 (Plasmodium falciparum [20]): 19.6 nM |
| Clc1ccc2c(NCC34CCCN3CCC4)ccnc2c1 | 1.06 | 24700 | > 60000 | 18100 | 99.5 | 13.7 | 99.7 | 10.3 | >99.9 | 25 | – | >99.9 | 25.7 | >99.9 | 29.3 | 96 | 7.3 | 1.5 | 30.6 | 28.9 | Activity (Mus musculus [21]): 20.8%; IC50 (Plasmodium falciparum [19]): 10.9 nM; IC50 (Plasmodium falciparum [20]): 10.6 nM; Activity (Mus musculus [22]): Non-toxic; Activity (Mus musculus [23]): Non-toxic; Activity (Mus musculus [24]): 12.9%; Activity (Mus musculus [25]): 10.1%; Activity (Mus musculus [26]): 8.3%; Activity (Mus musculus [27]): 22.9%; Activity (Mus musculus [28]): 22.2% |
